Results published in ChEMBL document CHEMBL3808372, “Identification of quinones as novel PIM1 kinase inhibitors” (Bioorg Med Chem Lett, 2016).

How the values were obtained:
[1] = biological target: Activin receptor type-1B (Homo sapiens) (UniProt P36896); test: Inhibition of human ACVR1B (187 to 505 amino acid residues) expressed in bacterial system assessed as enzyme activity at 10 uM by KINOMEScan assay; design: scale not given: the % may be the effect or the level left
Summary of the method: (§1)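 Competition binding screen on a 100-kinase KINOMEscan panel, compound tested at a single 10 μM concentration. Primary binding read-out expressed as % Ctrl = (test compound signal − positive control signal)/(negative control signal − positive control signal) × 100, with lower values meaning stronger binding.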

[2] = biological target: Atypical kinase COQ8A, mitochondrial (Homo sapiens) (UniProt Q8NI60); test: Inhibition of full length human ADCK3 expressed in bacterial system assessed as enzyme activity at 10 uM by KINOMEScan assay; design: scale not given: the % may be the effect or the level left
Summary of the method: (§2)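 Commercial KINOMEscan binding panel of 100 kinases, test compound at 10 μM. Results are primary-screen binding interactions expressed as % Ctrl = (test compound signal − positive control signal)/(negative control signal − positive control signal) × 100. Lower % Ctrl means stronger binding.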

[3] = test system: Serine/threonine-protein kinase B-raf (Homo sapiens), P15056 [V600E]; test: Inhibition of human BRAF V600E mutant (429 to 741 amino acid residues) assessed as enzyme activity at 10 uM by KINOMEScan assay; design: scale not given: the % may be the effect or the level left; summary of the method: as §1
[4] = biological target: Cyclin-dependent kinase 2 (Homo sapiens) (UniProt P24941); test: Inhibition of full length human CDK2 expressed in bacterial system assessed as enzyme activity at 10 uM by KINOMEScan assay; design: scale not given: the % may be the effect or the level left; summary of the method: as §1
[5] = biological target: Cyclin-dependent kinase 7 (Homo sapiens) (UniProt P50613); test: Inhibition of full length human CDK7 assessed as enzyme activity at 10 uM by KINOMEScan assay; design: scale not given: the % may be the effect or the level left; summary of the method: as §1
[6] = biological target: Casein kinase I isoform delta (Homo sapiens) (UniProt P48730); test: Inhibition of full length human CSNK1D expressed in bacterial system assessed as enzyme activity at 10 uM by KINOMEScan assay system assessed as enzyme activity at 10 uM by KINOMEScan assay; design: scale not given: the % may be the effect or the level left; summary of the method: as §1
[7] = test system: Epidermal growth factor receptor (Homo sapiens), P00533 [L858R]; test: Inhibition of human EGFR L858R mutant (669 to 1011 amino acid residues) assessed as enzyme activity at 10 uM by KINOMEScan assay expressed in bacterial system assessed as enzyme activity at 10 uM by KINOMEScan assay; design: scale not given: the % may be the effect or the level left; summary of the method: as §2
[8] = biological target: Receptor tyrosine-protein kinase erbB-2 (Homo sapiens) (UniProt P04626); test: Inhibition of human ERBB2 (646 to 1225 amino acid residues) assessed as enzyme activity at 10 uM by KINOMEScan assay; design: scale not given: the % may be the effect or the level left; summary of the method: as §1
[9] = biological target: Receptor tyrosine-protein kinase erbB-4 (Homo sapiens) (UniProt Q15303); test: Inhibition of human ERBB4 (690 to 994 amino acid residues) assessed as enzyme activity at 10 uM by KINOMEScan assay expressed in bacterial system assessed as enzyme activity at 10 uM by KINOMEScan assay; design: scale not given: the % may be the effect or the level left; summary of the method: as §1
[10] = biological target: Focal adhesion kinase 1 (Homo sapiens) (UniProt Q05397); test: Inhibition of human FAK (402 to 696 amino acid residues) assessed as enzyme activity at 10 uM by KINOMEScan assay expressed in bacterial system assessed as enzyme activity at 10 uM by KINOMEScan assay; design: scale not given: the % may be the effect or the level left; summary of the method: as §1
[11] = biological target: Glycogen synthase kinase-3 beta (Homo sapiens) (UniProt P49841); test: Inhibition of full length human GSK3B assessed as enzyme activity at 10 uM by KINOMEScan assay; design: scale not given: the % may be the effect or the level left; summary of the method: as §1
[12] = biological target: Insulin receptor (Homo sapiens) (UniProt P06213); test: Inhibition of human INSR (997 to 1318 amino acid residues) assessed as enzyme activity at 10 uM by KINOMEScan assay; design: scale not given: the % may be the effect or the level left; summary of the method: as §1
[13] = biological target: Mitogen-activated protein kinase 10 (Homo sapiens) (UniProt P53779); test: Inhibition of human JNK3 (28 to 422 amino acid residues) assessed as enzyme activity at 10 uM by KINOMEScan assay; design: scale not given: the % may be the effect or the level left; summary of the method: as §1
[14] = biological target: Mitogen-activated protein kinase kinase kinase 4 (Homo sapiens) (UniProt Q9Y6R4); test: Inhibition of human MAP3K4 (1319 to 1608 amino acid residues) expressed in bacterial system assessed as enzyme activity at 10 uM by KINOMEScan assay; design: scale not given: the % may be the effect or the level left; summary of the method: as §2
[15] = biological target: MAP kinase-activated protein kinase 2 (Homo sapiens) (UniProt P49137); test: Inhibition of human MAPKAPK2 (48 to 345 amino acid residues) expressed in bacterial system assessed as enzyme activity at 10 uM by KINOMEScan assay; design: scale not given: the % may be the effect or the level left; summary of the method: as §1
[16] = biological target: MAP/microtubule affinity-regulating kinase 3 (Homo sapiens) (UniProt P27448); test: Inhibition of full length human MARK3 expressed in bacterial system assessed as enzyme activity at 10 uM by KINOMEScan assay; design: scale not given: the % may be the effect or the level left; summary of the method: as §2
[17] = biological target: Mitogen-activated protein kinase 11 (Homo sapiens) (UniProt Q15759); test: Inhibition of full length human p38-beta expressed in bacterial system assessed as enzyme activity at 10 uM by KINOMEScan assay; design: scale not given: the % may be the effect or the level left; summary of the method: as §1
[18] = biological target: Phosphatidylinositol 4,5-bisphosphate 3-kinase catalytic subunit gamma isoform (Homo sapiens) (UniProt P48736); test: Inhibition of human PIK3CG (144 to 1102 amino acid residues) assessed as enzyme activity at 10 uM by KINOMEScan assay; design: scale not given: the % may be the effect or the level left
Summary of the method: (§3)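 Single-concentration competition binding screen (KINOMEscan) across a 100-kinase panel at 10 μM. Primary binding read-out is reported as % of control: (test signal − positive-control signal)/(negative-control signal − positive-control signal) × 100. Lower values indicate stronger binding.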

[19] = biological target: Serine/threonine-protein kinase pim-1 (Homo sapiens, UniProt P11309); test: Inhibition of human PIM1 (15 to 313 amino acid residues) expressed in bacterial system assessed as enzyme activity at 10 uM by KINOMEScan assay; design: scale not given: the % may be the effect or the level left; summary of the method: as §3
[20] = biological target: Serine/threonine-protein kinase pim-3 (Homo sapiens) (UniProt Q86V86); test: Inhibition of human PIM3 (16 to 317 amino acid residues) expressed in bacterial system assessed as enzyme activity at 10 uM by KINOMEScan assay; design: scale not given: the % may be the effect or the level left; summary of the method: as §3
[21] = biological target: Serine/threonine-protein kinase PLK4 (Homo sapiens) (UniProt O00444); test: Inhibition of human PLK4 (1 to 273 amino acid residues) assessed as enzyme activity at 10 uM by KINOMEScan assay; design: scale not given: the % may be the effect or the level left; summary of the method: as §3
[22] = biological target: High affinity nerve growth factor receptor (Homo sapiens) (UniProt P04629); test: Inhibition of human TRKA (475 to 790 amino acid residues) assessed as enzyme activity at 10 uM by KINOMEScan assay; design: scale not given: the % may be the effect or the level left; summary of the method: as §2
[23] = biological target: Testis-specific serine/threonine-protein kinase 1 (Homo sapiens) (UniProt Q9BXA7); test: Inhibition of full length human TSSK1B expressed in bacterial system assessed as enzyme activity at 10 uM by KINOMEScan assay; design: scale not given: the % may be the effect or the level left; summary of the method: as §1
[24] = biological target: Vascular endothelial growth factor receptor 2 (Homo sapiens) (UniProt P35968); test: Inhibition of human VEGFR2 (787 to 1253 amino acid residues) assessed as enzyme activity at 10 uM by KINOMEScan assay; design: scale not given: the % may be the effect or the level left; summary of the method: as §2
[25] = biological target: Proto-oncogene tyrosine-protein kinase Src (Homo sapiens) (UniProt P12931); test: Inhibition of SRC (unknown origin)
[26] = biological target: Death-associated protein kinase 1 (Homo sapiens) (UniProt P53355); test: Share of MOE computational kinase hits for DAPK

**Q.** `O=C1C2=C(C(=O)c3c(O)ccc(O)c31)[C@@H](O)[C@@H](O)[C@@H](O)C2` was tested. Which Activity [1] did it give?
**A.** 90%

**Q.** What about the Activity [2] of the same compound?
**A.** 100%

**Q.** What about the Activity [3] of the same compound?
**A.** 70%

**Q.** And the Activity [4]?
**A.** 92%

**Q.** And the Activity [5]?
**A.** 88%

**Q.** And the Activity [6]?
**A.** 30%

**Q.** And the Activity [7]?
**A.** 78%

**Q.** And the Activity [8]?
**A.** 93%

**Q.** And the Activity [9]?
**A.** 95%

**Q.** What about the Activity [10] of the same compound?
**A.** 95%

**Q.** What about the Activity [11] of the same compound?
**A.** 85%

**Q.** What about the Activity [12] of the same compound?
**A.** 97%

**Q.** What about the Activity [13] of the same compound?
**A.** 76%

**Q.** And the Activity [14]?
**A.** 100%

**Q.** What about the Activity [15] of the same compound?
**A.** 93%

**Q.** What about the Activity [16] of the same compound?
**A.** 100%

**Q.** And the Activity [17]?
**A.** 92%

**Q.** And the Activity [18]?
**A.** 68%

**Q.** What about the Activity [19] of the same compound?
**A.** 34%

**Q.** What about the Activity [20] of the same compound?
**A.** 36%

**Q.** What about the Activity [21] of the same compound?
**A.** 89%

**Q.** What about the Activity [22] of the same compound?
**A.** 78%

**Q.** What about the Activity [23] of the same compound?
**A.** 89%

**Q.** And the Activity [24]?
**A.** 100%

**Q.** What about the % of MOE kinase hits [25] of the same compound?
**A.** 14%

**Q.** And the % of MOE kinase hits [26]?
**A.** 7%
